Laboratory results: the EternaBench riboswitch data

Test system: MS2 coat protein
Test: apparent Kd, MS2 coat protein; higher = weaker binding; RNA-MaP array; FMN 200 µM where present
Outline: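 On Illumina sequencing-chip clusters, designs were transcribed by stalled E. coli RNA polymerase and titrated with SNAP-549-labelled MS2 coat protein (0.7 or 1.5 nM, doubling to 3 µM), without and then with constant ligand, in 100 mM Tris-HCl pH 7.5, 80 mM KCl, 4 mM MgCl2, BSA, DTT, yeast tRNA and Tween-20. Apparent Kd is the median of filtered per-cluster curve fits to green signal normalised to red-channel RNA signal and control-cluster median Fmax.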

[1] = designed as: OFF switch for flavin mononucleotide, no ligand
[2] = ligand present: flavin mononucleotide, designed as: OFF switch for flavin mononucleotide
[3] = designed as: ON switch for flavin mononucleotide, no ligand
[4] = ligand present: flavin mononucleotide, designed as: ON switch for flavin mononucleotide

Row | Sequence | apparent Kd [1] [nM] | apparent Kd [2] [nM] | apparent Kd [3] [nM] | apparent Kd [4] [nM]
1 | UGUCGGAGCAGAGGAUAUUACAUGAGGAUCACCCAUGUAUGAACCAAUCGCUGGAAACAGCAAUGUAAGAAGGCUGCUCCGACA | 10.3 | 73.7 |  | 
2 | GGUGCAUAUGAGAAGGCGAUCAUGAAACAUGAUCGAGGAUAUCAUGUAAACAUGAGGAUCACCCAUGUAUGGGAAAAGUGCACC |  |  | 64.8 | 8.54
3 | GCUGCAUAGGCAGGAUAUGCAACAAUGAGAAUAAAAUAUAACUCAUUGACAUGAGGAUCACCCAUGUAGAAGGGCCUGUGCAGU | 19 | 18.2 |  | 
4 | GCACAUGAUACAGGAUAUGUUUAGGAUUUUAUAUACAGUUAUUUUAUUUUGACAGAAGGGUAUACAUGAGGAUCACCCAUGUGC | 87.2 | 58.1 |  | 
5 | GUGCACAUUCGAGGAUAUCGGAGAGGAAUCCUUCGAGAAGGCGAUUCAUGCUGUGUUAUUCUGGACAUGAGGAUCACCCAUGUG |  |  | 192 | 97.8
6 | CCGGGCAUCGGCCCAUCUAGGCGAAGAAGGGACACGGCCAAGAUCUCACAUGAGGAUCACCCAUGUCAGGAUAUUUGGUUGGAU | 6.56 | 10.3 |  | 
7 | CUGUUAUAGGUCCAGUUUUACAACAUGAGGAUCACCCAUGUGCAGGAUAUCGUGUUAAUUUUCAUCGAGAAGGGCAUAGUCACG | 37.6 | 105 |  | 
8 | ACAUGAGGAUCACCCAUGUAUACAUAGGAUAUUGGUGAUCAGGGAUGUUUUACAGGAUAUGUCUGCGAGAAGGAUGCAAGUACA |  |  | 352 | 151
9 | UAUACACAUGAGGAUCACCCAUGUGAGGAUAUGUUAAUUUUAAUGAAAAUUAAAAUUAACAGAAGGCACAUAUA | 64.1 | 80.3 |  | 
10 | AGCUACGUUUCGUAGCAGCUAGGUGAGGAUAUCCUUUACAUGAGGAUCACCCAUGUUUAGCCAUGGGAGAAGGCGCCUAGAAAG |  |  | 1090 | 113
11 | ACUUUACGAGGAUAUACUGUCGGGCCUCGGGCGUACAUGCGACAUGAGGAUCACCCAUGUAGAAGGCGUUUACU | 33.1 | 119 |  | 
12 | UUGGUAUUCGUAGGAUAUCUGUCGCCACCGUGUGGAGAAGGACGAACAUGAGGAUCACCCAUGUAUCAUGGUGUGGGCGUUGUU | 85.8 | 89.9 |  | 
13 | GCUGACGUAGGAUAUCAAUAGCCUCACAUGAGGAUCACCCAUGUCGGUAGGUGUACUGGAUGAGAAGGACGUCGUU | 38.3 | 23.9 |  | 
14 | GGUACCAUCGCAGGAUAUGGUAUCCUUUGGGUACCAGAAGGGUGAUAACAUGAGGAUCACCCAUGUGGUACCGGGCGUGAGCCC |  |  | 29 | 970
15 | UGUCGGAGCAGAGGAUAUUACAUGAGGAUCACCCAUGUCUGAACCAAUAGCUGGAAACAGCAAUGUAAGAAGGCUGCUCCGACA | 154 | 432 |  | 
16 | CAGAAGUCAGGAUAUGCAUGGCGGGACUUGCGUCGUGGCGUGCAGAAGGGACAUGAGGAUCACCCAUGUGGAGA | 138 | 224 |  | 
17 | UUUGUUUAUGCAGGAUAUUGACUUUUAUUUCUACAAGAAGGGCAUUACAUGAGGAUCACCCAUGUCUACAUGUAUUUAACUAGU | 67.8 | 49.1 |  | 
18 | CAGGUAGACUGAGGAUAUACAAUAAACAGCUAGUCUAUCUAGCUGUCUACAUGAGGAUCACCCAUGUAGAAGGCAGUCUGCCUG | 17 | 17.4 |  | 
19 | AGAGACCUCACAGGAUAUGCUGGACUUUGUCCAGCAGAAGGGUGAAAACAUGAGGAUCACCCAUGUAUGGUCUCCAAAUUUAAU |  |  | 167 | 12.8
20 | UUACAUACAAAGGUACAUGAGGAUCACCCAUGUUUGUUGGGAAGAAGGGUAACAGUACUACAUUUAUAGGAUAUUUCACAAAUA |  |  | 95.5 | 64
21 | ACAGGUGCAGGAUAUACAUGAGGAUCACCCAUGUGAUUAGCAGUCCUCGGACUGCAAUGUAGAAGGGCACCUGU | 327 | 1120 |  | 
22 | AAAACCAGAGGAUAUGCGCAUAGAUCAGACUUUGUUUCUUAACAUGAGGAUCACCCAUGUAGAAGGCUGUAAAA | 17.3 | 15.4 |  | 
23 | CUGGUGUGAGGAUAUCAGGACACGCCCGCGGACGUGUCAAAUGAGAAGGCACAUGAGGAUCACCCAUGUGGGAC | 33.4 | 166 |  | 
24 | ACAUGAGGAUCACCCAUGUAGAAUGAAGAAGGUAGAUACUUGAGGCUCACCCAUGUACAUAGGACUAAGGAUAUUCUAAUAAUU |  |  | 25 | 22
25 | CAUUAAUUCAUUAUAUUAAUUUUACAGGAUAUGUAACAUGAGGAUCACCCAUGUAUUCAAGGUUAACAGAAGGGUAUAUCUAGU | 18.2 | 14 |  | 
26 | GCUGCAUAGUCAGGAUAUGCAAAGUAAUGUAUGGAAACAUACAUUACAACAUGAGGAUCACCCAUGUAGAAGGGACUGUGCAGU | 13.9 | 12.2 |  | 
27 | CAGUAUAACGAAGGAUAUGGAUACAUGAGGAUCACCCAUGUAUUUUUUGUGAUUUUAAAAUUGAUCCAGAAGGUCGUAUAACUG | 31.1 | 29.2 |  | 
28 | AAAAAAAAUGUGUAGGAUAUCAGUAAAAAUACAUGAGGAUCACCCAUGUUCAAAAAAAAAAAAACUGAGAAGGACGUGGAUGGUCC |  |  | 79 | 59.9

Row | Sequence | apparent Kd [1] [nM] | apparent Kd [2] [nM] | apparent Kd [3] [nM] | apparent Kd [4] [nM]
29 | AACAGUAGAGGAUAUACAUGAGGAUCACCCAUGUGAGAAUUACGUGGCGUACCACGAAGUAGAAGGCUACUGGA | 61.3 | 302 |  | 
30 | UAUAUACAUGAGGAUCACCCAUGUCAGGAUAUUAGAUAUAUAUAUACAUAUAAUUAUUUAAGAAGGGACACUAA | 43.8 | 46 |  | 
31 | UUUAUUUUGCAAGGAUAUGUUUAAUUUUAGUUUCCUUAAACAUGAGGAUCACCCAUGUUAUACUUACAGAAGGUGCAUAAUUUU | 90.6 | 52.5 |  | 
32 | GCUGCUUAUGAGAAGGCGAUCAUGAAACAUGAUCGAGGAUAUCAUGUAAACAUGAGGAUCACCCAUGUAUGGGUAUUAUGCAGC |  |  | 374 | 37.6
33 | CCGGUUGGCGCAGGAUAUACAUGAGGAUCACCCAUGUUGAUGAGGAUCACCCAUCAGUUUUUGUUGUAGAAGGGUGGCCCGGCC | 23.1 | 19.3 |  | 
34 | UUUGCAUGACGAGGAUAUCAUUUAUUUCUUGAUUGAGAAGGCGUUCUUUUUACUACCUAACAUGAGGAUCACCCAUGUGACAGU |  |  | 16.1 | 12.7
35 | UAUAUAUAGUAAGGAUAUGUAUAUAUAUUAUAAACAGAAGGUACUGACAUGAGGAUCACCCAUGUUUUAGUGUGGGCAUGUAGA | 75.1 | 96.1 |  | 
36 | UUAAAUCAUGUAGGAUAUGCAUGGCGAAGCUACGCAGAAGGACAUGAGGAUCACCCAUGUUCGAGCGUCUGAGUACAGAUGCAA | 19.1 | 59.8 |  | 
37 | GCCAUCGCGUGAGGAUAUGCUCCGGUUUCCGGAGCAGAAGGCAUGUCAUUAGACAUGAGGAUCACCCAUGUAGUUAAGAUGGCA |  |  | 562 | 18.2
38 | ACGUUAAUUCGAGGAUAUCGGUGAUUUAUAUUACGAGAAGGCGAUAAUUGUGAUAAACUUAUAGACAUGAGGAUCACCCAUGUA |  |  | 42.7 | 38.8
39 | UGUCAAAAUGAAGGAUAUCUAAGCAUAAACCAUAGAGAAGGUCAAUAGUACAUGAGGAUCACCCAUGUUAGAAUAGAUGGGUUA | 99.9 | 155 |  | 
40 | AUCAGCUCGUCAGGAUAUACAUCACUGCUUCGGCAGUGUAUCAUAACAACAUGAGGAUCACCCAUGUAGAAGGGACGAGCUGAU | 23.8 | 34.7 |  | 
41 | UUAUAUAAUGUGAGGAUAUGCUGGUCCUUGGAUCAGCAGAAGGCACAUGAGGAUCACCCAUGUAGUAAAUUUUA | 19 | 24.4 |  | 
42 | ACUGUUGAGUAGAAGGUACGAUAUUAGUUAUAGUAAGGAUAUACUAACAUGAGGAUCACCCAUGUAUAAAUGGAUAAAUAUUCU |  |  | 9.91 | 11.5
43 | GUUCUGCCUCCUGCCGGAACAUGAGGAUCACCCAUGUUGCCUGAGGAUAUCCUAUGGCGCCCACAGGAGAAGGCGGGCAACAUA | 38.1 | 233 |  | 
44 | AGUGACGGUACAGGAUAUGCUGGACUUUGUCCAGCAGAAGGGUAUUAACAUGAGGAUCACCCAUGUUCCGUCACCAAAUUUAAU |  |  | 41 | 7.4
45 | UCCUGACCGAGAGGUAGGAGUGGUAGAAGGCGACCGGUGCCAGAUGACAUGAGGAUCACCCAUGUCGAGGAUAUACCACAGAAU | 7.45 | 14.1 |  | 
46 | UAUAUGUCAGGAUAUCGAUUGGAAUGGAAUUUAGUUCUGGUUGAGAAGGGACAUGAGGAUCACCCAUGUUUUUC | 35.5 | 213 |  | 
47 | GGAUUACAUGAGGAUCACCCAUGUGAGGAUAUCGAUGUCCUCAAUAAAGUGCGGGACUCGAGAAGGCACUUGGA | 63 | 83 |  | 
48 | UUUAAGCGAGGAUAUACAUGAGGAUCACCCAUGUCAAGUAUUCUUGACGCCGUGCUCUGUAGAAGGCGCAAUUA | 65.2 | 522 |  | 
49 | UGAACCUUCACAGGAUAUCAUGCGAAAAUUGCGUGAGAAGGGUGAAUAUGGUGUUCAUAGUUGCACAUGAGGAUCACCCAUGUA |  |  | 191 | 128
50 | GCUUUAGCACAUGAGGAUCACCCAUGUAGCGUGGGCUUACACAGAAGGGCAAACCGUUACGGGAUGUAGGAUAUGUGCAAAAUG |  |  | 196 | 68.6
51 | CCACUCGGUGAGAAGGCGCCGGCGUCCGCGAGGCGAGGAUAUCACAUGAGGAUCACCCAUGUGGGCAUGAAGAUUGCCACUAGG | 61.3 | 152 |  | 
52 | UGUAGUUCAGGAUAUGAUGUUUAAAACAUGAGGAUCACCCAUGUAGAUCCUGAAUUAACAUCAGAAGGGAAUAUUU | 17.9 | 46.2 |  | 
53 | CAGACACAUGAGGAUCACCCAUGUGAGGAUAUGCGUACGUUGUCCGUAGGCGACGUGCGCAGAAGGCACAAAGG | 73.4 | 104 |  | 
54 | UCCACUGCUGAGAAGGGAUACGUGUGGUUCGCAUCAGGAUAUCGAUACAGUGCAGCAUGAGGACAUGAGGAUCACCCAUGUAUU |  |  | 24.6 | 13.4
55 | UUUGUCUGUGUGAGGAUAUACUUGUUUGGGUUUUUGUAGAAGGCACAUGAGGAUCACCCAUGUAUUUUGUCGUG | 43.6 | 61.6 |  | 
